In brackets after ≈: the same amount, converted by molar mass. Activity calls are given as the source filed them. The rule behind the calls is not given here.
Key:
[1] = test system: Trichophyton mentagrophytes; test: Antifungal activity against Trichophyton mentagrophytes ATCC 9972 by NCCLS broth microdilution method; type: functional; details: read-out: MIC100
Outline: (§1)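 MIC by broth microdilution per NCCLS M27-A3/M38-A2 in RPMI-1640 buffered to pH 7.0 with MOPS. Twofold dilutions from 250–0.98 µg/mL, final DMSO ≤1%. Inoculum 1–5 × 10³ CFU/mL. Incubated in a moist dark chamber, 30 °C for Aspergillus and 28–30 °C for dermatophytes. Read visually when control growth allowed. Endpoint is the lowest concentration giving total inhibition of visible growth (MIC100).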

[2] = test system: Nannizzia gypsea; test: Fungicidal activity against Microsporum gypseum CCC 115 after 48 hrs by agar plate dilution method; type: functional; details: CCC 115, 48 h
Outline: (§2)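 MFC: after the microdilution MIC, material from each clear well was plated onto RPMI-1640 agar buffered with MOPS. Plates incubated at 30 °C and read after 48 h. MFC is the lowest concentration giving total inhibition of visible growth.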

[3] = test system: Cryptococcus neoformans; test: Antifungal activity against Cryptococcus neoformans ATCC 32264 assessed as growth inhibition at 7.8 ug/mL after 48 hrs by microplate reader analysis; type: functional; details: ATCC 32264, 48 h, read-out: GI
Outline: (§3)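 Microplate growth-inhibition assay in RPMI-1640, compound at final 250–0.98 µg/mL (DMSO ≤1%). Inoculum 1–5 × 10³ CFU/mL. Sterility and DMSO growth controls included. Percent inhibition is computed from blank-corrected OD relative to the growth control, tested in duplicate.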

[4] = test system: Cryptococcus neoformans; test: Antifungal activity against Cryptococcus neoformans ATCC 32264 assessed as growth inhibition at 15.6 ug/mL after 48 hrs by microplate reader analysis; type: functional; details: ATCC 32264, 48 h, read-out: GI; outline: as §3
[5] = test system: Cryptococcus neoformans; test: Antifungal activity against Cryptococcus neoformans ATCC 32264 assessed as growth inhibition at 125 ug/mL after 48 hrs by microplate reader analysis; type: functional; details: ATCC 32264, 48 h, read-out: GI; outline: as §3
[6] = test system: Candida tropicalis; test: Antifungal activity against Candida tropicalis assessed as growth inhibition at 7.8 ug/mL by microplate reader analysis; type: functional; details: read-out: GI
[7] = test system: Candida tropicalis; test: Fungicidal activity against Candida tropicalis after 48 hrs by agar plate dilution method; type: functional; outline: as §2
[8] = test system: Cryptococcus neoformans; test: Fungicidal activity against Cryptococcus neoformans ATCC 32264 after 48 hrs by agar plate dilution method; type: functional; details: ATCC 32264, 48 h; outline: as §2
[9] = test system: Candida albicans; test: Antifungal activity against Candida albicans ATCC 10231 assessed as growth inhibition at 7.8 ug/mL after 24 hrs by microplate reader analysis; type: functional; details: ATCC 10231, 24 h, read-out: GI
Outline: (§4)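 96-well RPMI-1640 wells with compound at final 250–0.98 µg/mL (DMSO ≤1%). Inoculum 100 µL, 1–5 × 10³ CFU/mL, 200 µL final. Each well includes growth (DMSO, no compound) and sterility controls. % inhibition = 100 − (CTW−SCW)/(GCW−SCW) × 100, run in duplicate.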

[10] = test system: Aspergillus fumigatus; test: Antifungal activity against Aspergillus fumigatus ATCC 26934 at 0.98 to 250 ug/mL by NCCLS broth microdilution method; type: functional, organism-based; outline: as §1
[11] = test system: Candida albicans; test: Antifungal activity against Candida albicans ATCC 10231 assessed as growth inhibition at 31.25 ug/mL after 24 hrs by microplate reader analysis; type: functional; details: ATCC 10231, 24 h, read-out: GI; outline: as §4
[12] = test system: Cryptococcus neoformans; test: Antifungal activity against Cryptococcus neoformans ATCC 32264 assessed as growth inhibition at 31.25 ug/mL after 48 hrs by microplate reader analysis; type: functional; details: ATCC 32264, 48 h, read-out: GI; outline: as §3
[13] = test system: Candida tropicalis; test: Antifungal activity against Candida tropicalis after 48 hrs by NCCLS broth microdilution method; type: functional; details: read-out: MIC100
Outline: (§5)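 Yeast MIC by NCCLS M27-A3 broth microdilution in RPMI-1640 buffered to pH 7.0 with MOPS. Twofold dilutions of 250–0.98 µg/mL, final DMSO ≤1%. Inoculum 1–5 × 10³ CFU/mL. Incubated at 30 °C in a moist dark chamber. Read visually at 48 h. MIC100 is the lowest concentration with no visible growth versus drug-free control.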

[14] = test system: Nannizzia gypsea; test: Antifungal activity against Microsporum gypseum CCC 115 by NCCLS broth microdilution method; type: functional; details: read-out: MIC100; outline: as §1
[15] = test system: Candida albicans; test: Antifungal activity against Candida albicans ATCC 10231 after 24 hrs by microplate reader analysis; type: functional; details: ATCC 10231, 24 h; outline: as §4
[16] = test system: Candida albicans; test: Antifungal activity against Candida albicans ATCC 10231 after 48 hrs by NCCLS broth microdilution method; type: functional; details: ATCC 10231, 48 h, read-out: MIC100; outline: as §5
[17] = test system: Trichophyton rubrum; test: Antifungal activity against Trichophyton rubrum CCC 110 by NCCLS broth microdilution method; type: functional; details: read-out: MIC100; outline: as §1
[18] = test system: Candida albicans; test: Antifungal activity against Candida albicans ATCC 10231 assessed as growth inhibition at 250 ug/mL after 24 hrs by microplate reader analysis; type: functional; details: ATCC 10231, 24 h, read-out: GI; outline: as §4
[19] = test system: Candida albicans; test: Antifungal activity against Candida albicans ATCC 10231 assessed as growth inhibition at 15.6 ug/mL after 24 hrs by microplate reader analysis; type: functional; details: ATCC 10231, 24 h, read-out: GI; outline: as §4
[20] = test system: Candida tropicalis; test: Antifungal activity against Candida tropicalis assessed as growth inhibition at 250 ug/mL by microplate reader analysis; type: functional; details: read-out: GI
[21] = test system: Cryptococcus neoformans; test: Antifungal activity against Cryptococcus neoformans ATCC 32264 after 48 hrs by NCCLS broth microdilution method; type: functional; details: ATCC 32264, 48 h, read-out: MIC100; outline: as §5
[22] = test system: Cryptococcus neoformans; test: Antifungal activity against Cryptococcus neoformans ATCC 32264 assessed as growth inhibition at 3.9 ug/mL after 48 hrs by microplate reader analysis; type: functional; details: ATCC 32264, 48 h, read-out: GI; outline: as §3
[23] = test system: Candida tropicalis; test: Antifungal activity against Candida tropicalis assessed as growth inhibition at 125 ug/mL by microplate reader analysis; type: functional; details: read-out: GI
[24] = test system: Trichophyton mentagrophytes; test: Fungicidal activity against Trichophyton mentagrophytes ATCC 9972 after 48 hrs by agar plate dilution method; type: functional; details: ATCC 9972, 48 h; outline: as §2
[25] = test system: Candida albicans; test: Fungicidal activity against Candida albicans ATCC 10231 after 48 hrs by agar plate dilution method; type: functional; details: ATCC 10231, 48 h; outline: as §2
[26] = test system: Candida tropicalis; test: Antifungal activity against Candida tropicalis assessed as growth inhibition at 3.9 ug/mL by microplate reader analysis; type: functional; details: read-out: GI
[27] = Acute toxicity in bony fish assessed as mortality at 1.6 ug/mL after 24 hrs; details: actinopterygii; read-out: Activity
[28] = Acute toxicity in bony fish assessed as mortality at 5 ug/mL after 96 hrs; details: actinopterygii, 96 h
Outline: (§6)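 Guppy (Poecilia reticulata) acute static exposure: 10 fish per concentration in 2 L wide-mouthed jars holding the test solution. Compounds were added from […] to give the final concentrations. Dead fish were counted and removed every 24 h, with general condition noted; percentage mortality was scored at 96 h. Two experiments, each in triplicate.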

[29] = test system: Cryptococcus neoformans; test: Antifungal activity against Cryptococcus neoformans ATCC 32264 assessed as growth inhibition at 62.5 ug/mL after 48 hrs by microplate reader analysis; type: functional; details: ATCC 32264, 48 h, read-out: GI; outline: as §3
[30] = test system: Cryptococcus neoformans; test: Antifungal activity against Cryptococcus neoformans ATCC 32264 after 48 hrs by microplate reader analysis; type: functional; details: ATCC 32264, 48 h; outline: as §3
[31] = test system: Candida tropicalis; test: Antifungal activity against Candida tropicalis assessed as growth inhibition at 15.6 ug/mL by microplate reader analysis; type: functional; details: read-out: GI
[32] = test system: Trichophyton rubrum; test: Fungicidal activity against Trichophyton rubrum CCC 110 after 48 hrs by agar plate dilution method; type: functional; details: CCC 110, 48 h
Outline: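 Samples from each clear well of the MIC broth microdilution tray were plated onto RPMI-1640 agar buffered with MOPS. That tray had compounds twofold diluted in RPMI (pH 7.0, MOPS) from 250–0.98 µg/mL with inoculum of 1–5 × 10³ CFU/mL, incubated at 28–30 °C for dermatophytes. Plates were incubated at 30 °C and read at 48 h. MFC was taken as the lowest concentration giving total inhibition of visible growth.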

[33] = test system: Candida albicans; test: Antifungal activity against Candida albicans ATCC 10231 assessed as growth inhibition at 62.5 ug/mL after 24 hrs by microplate reader analysis; type: functional; details: ATCC 10231, 24 h, read-out: GI; outline: as §4
[34] = test system: Candida albicans; test: Antifungal activity against Candida albicans ATCC 10231 assessed as growth inhibition at 125 ug/mL after 24 hrs by microplate reader analysis; type: functional; details: ATCC 10231, 24 h, read-out: GI; outline: as §4
[35] = test system: Aspergillus niger; test: Antifungal activity against Aspergillus niger ATCC 9029 at 0.98 to 250 ug/mL by NCCLS broth microdilution method; type: functional, organism-based; outline: as §1
[36] = Acute toxicity in bony fish assessed as mortality at 0.8 ug/mL after 48 hrs; details: actinopterygii; read-out: Activity
[37] = test system: Candida tropicalis; test: Antifungal activity against Candida tropicalis assessed as growth inhibition at 31.25 ug/mL by microplate reader analysis; type: functional; details: read-out: GI
[38] = test system: Aspergillus flavus; test: Antifungal activity against Aspergillus flavus ATCC 9170 at 0.98 to 250 ug/mL by NCCLS broth microdilution method; type: functional, organism-based; outline: as §1
[39] = test system: Candida tropicalis; test: Antifungal activity against Candida tropicalis by microplate reader analysis; type: functional
[40] = test system: Candida tropicalis; test: Antifungal activity against Candida tropicalis assessed as growth inhibition at 62.5 ug/mL by microplate reader analysis; type: functional; details: read-out: GI
[41] = Acute toxicity in bony fish assessed as mortality at 0.4 ug/mL after 96 hrs; details: actinopterygii; read-out: Activity; outline: as §6
[42] = test system: Candida albicans; test: Antifungal activity against Candida albicans ATCC 10231 assessed as growth inhibition at 3.9 ug/mL after 24 hrs by microplate reader analysis; type: functional; details: ATCC 10231, 24 h, read-out: GI; outline: as §4
[43] = test system: Cryptococcus neoformans; test: Antifungal activity against Cryptococcus neoformans ATCC 32264 assessed as growth inhibition at 250 ug/mL after 48 hrs by microplate reader analysis; type: functional; details: ATCC 32264, 48 h, read-out: GI; outline: as §3

COc1nc(N)c(N=O)c(OCc2ccccc2)n1
MIC [1]: 125 µg/mL (≈ 480 µM) | MFC [2]: 62.5 µg/mL (≈ 240 µM) | inhibition of growth at 7.8 µg/mL [3]: 78.1% | inhibition of growth at 15.6 µg/mL [4]: 80.2% | inhibition of growth at 125 µg/mL [5]: 100% | inhibition of growth at 7.8 µg/mL [6]: 56.7% | MFC [7]: 62.5 µg/mL (≈ 240 µM) | MFC [8]: 125 µg/mL (≈ 480 µM) | inhibition of growth at 7.8 µg/mL [9]: 56.9% | Activity [10]: inactive | inhibition of growth at 31.25 µg/mL [11]: 100% | inhibition of growth at 31.25 µg/mL [12]: 88.1% | MIC [13]: 31.2 µg/mL (≈ 120 µM) | MIC [14]: 62.5 µg/mL (≈ 240 µM) | MIC50 [15]: 7.8 µg/mL (≈ 30 µM) | MIC [16]: 31.2 µg/mL (≈ 120 µM) | MIC [17]: 125 µg/mL (≈ 480 µM) | inhibition of growth at 250 µg/mL [18]: 100% | inhibition of growth at 15.6 µg/mL [19]: 99.6% | inhibition of growth at 250 µg/mL [20]: 100% | MIC [21]: 62.5 µg/mL (≈ 240 µM) | inhibition of growth at 3.9 µg/mL [22]: 49.2% | inhibition of growth at 125 µg/mL [23]: 100% | MFC [24]: 125 µg/mL (≈ 480 µM) | MFC [25]: 62.5 µg/mL (≈ 240 µM) | inhibition of growth at 3.9 µg/mL [26]: 19.7% | mortality at 24 h, 1.6 ug/mL [27]: 100% | Activity [28]: Non-toxic | inhibition of growth at 62.5 µg/mL [29]: 100% | MIC50 [30]: 3.9 µg/mL (≈ 15 µM) | inhibition of growth at 15.6 µg/mL [31]: 96.7% | MFC [32]: 125 µg/mL (≈ 480 µM) | inhibition of growth at 62.5 µg/mL [33]: 100% | inhibition of growth at 125 µg/mL [34]: 100% | Activity [35]: inactive | mortality at 48 h, 0.8 ug/mL [36]: 100% | inhibition of growth at 31.25 µg/mL [37]: 100% | Activity [38]: inactive | MIC50 [39]: 7.8 µg/mL (≈ 30 µM) | inhibition of growth at 62.5 µg/mL [40]: 100% | mortality at 96 h, 0.4 ug/mL [41]: 0% | inhibition of growth at 3.9 µg/mL [42]: 47.2% | inhibition of growth at 250 µg/mL [43]: 100%

Source: ChEMBL document CHEMBL2146464, “Structure-activity relationship study of nitrosopyrimidines acting as antifungal agents” (Bioorg Med Chem, 2012)
